Results on 17 compounds are retold here after ChEMBL document CHEMBL1122527, “Design, synthesis, and testing of potential antisickling agents. 5. Disubstituted benzoic acids designed for the donor site and proline salicylates designed for the acceptor site” (J Med Chem, 1984).

Assay [1] in a line: Evaluated for antisickling activity, and initial HbS concentration was reported, values from different experiments (no. of runs=1). It is filed as functional. In a few lines: (§1)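 Hofrichter-type antigelling assay: the compound was made up as its sodium salt (0.18 M stock) in 0.15 M phosphate buffer, pH 7.4, with sodium bicarbonate. It was diluted with buffer and added to HbS (about 35 g % in 0.15 M phosphate), then dithionite (1.06 M stock) was added and the EPR tubes were sealed. Final drug levels were 5, 10, 20 and 40 mM. Initial HbS (g/dL) is the level after drug and dithionite addition, the same in all six tubes of a run.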

A short description of assay [2]: Control value of dHbS(no. of runs=1). It is filed as functional. The essentials:
(§2)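 Deoxy-HbS control tube with buffer in place of the compound: HbS in 0.15 M phosphate was deoxygenated with dithionite (1.06 M stock) in a sealed EPR tube. It was spun with each run's set of six tubes, alongside four drug tubes and a 40 mM phenylalanine standard. The value is the HbS solubility in g/dL, used as the denominator of the solubility ratio.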

Assay [3] is described as follows: Evaluated for antisickling activity, and ratio was calculated as solubility HbS (g/dL) / solubility HbS control(g/dL) at a concentration of 5 mM. The format is functional. In a few lines: (§3)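 Hofrichter-type antigelling assay. Acids were dissolved as sodium salts (sodium bicarbonate) at 0.18 M stock in 0.15 M phosphate, pH 7.4. Aliquots went into HbS (stock around 35 g%) with dithionite as deoxygenant; EPR tubes were sealed and spun. Final drug was 5, 10, 20 and 40 mM. Each six-tube run held a buffer-only deoxy-HbS control and a 40 mM phenylalanine standard. Ratio = soluble HbS with drug / control (g/dL).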

Assay [4] is described as follows: Evaluated for antisickling activity, and ratio was calculated as solubility HbS (g/dL) / solubility HbS control(g/dL) at a concentration of 20 mM. The format is functional. The essentials: as §3
The nature of assay [5]: Evaluated for antisickling activity, and ratio was calculated as solubility HbS (g/dL) / solubility HbS control(g/dL) at a concentration of 10 mM. The format is functional. In a few lines: as §3
The nature of assay [6]: Evaluated for antisickling activity, and ratio was calculated as solubility HbS compound (g/dL) / solubility HbS control(g/dL) at a concentration of 40 mM. It is filed as functional. In a few lines:
as §3

The nature of assay [7]: Evaluated for antisickling activity, and initial HbS concentration was reported, values from different experiments (no. of runs=2). The format is functional. The essentials: as §1
Assay [8] can be described thus: Control value of dHbS(no. of runs=2). It is filed as functional. In a few lines:
as §2

A short description of assay [9]: Compound was evaluated for antisickling activity, and ratio was calculated as solubility HbS compound (g/dL) / solubility HbS control(g/dL) at a concentration of 40 mM (for 173 assays). It is filed as functional. The essentials: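 Phenylalanine reference standard at 40 mM, included in every six-tube set of the sealed-tube dithionite-deoxygenated HbS sedimentation solubility assay, pH 7.4 phosphate. Ratio = soluble HbS with Phe / soluble HbS in the buffer control (g/dL). Reported as mean and standard deviation over 173 assays.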

Assay [10] in a line: Control value of dHbS(no. of runs=3). It is filed as functional. In a few lines: as §2
Assay [11] is described as follows: Compound was evaluated for antisickling activity, and initial HbS concentration was reported, values from different experiments (no. of runs=3). The format is functional. In a few lines:
as §1

A short description of assay [12]: Control value of dHbS (no. of runs=1). It is filed as functional. In a few lines:
as §2

Assay [13] can be described thus: Compound was evaluated for antisickling activity, and initial HbS concentration was reported, values from different experiments (no. of runs=1).
The nature of assay [14]: Compound was evaluated for antisickling activity, and initial HbS concentration was reported, values from different experiments (no. of runs=1). The format is functional. The essentials:
as §1

Assay [15] can be described thus: Control value of dHbS (no. of runs=2). It is filed as functional. The essentials: as §2

The compound `O=C(O)COc1cc(NC(=O)c2ccc(Br)cc2)cc(C(=O)O)c1` came in with a Concentration in [1] of 24 g/dL. In assay [2], this compound returned a Control value of 17.4 g/dL. For the same compound, the Ratio was 1.02 in assay [3], 1.24 in assay [4], 1.08 in [5] and 1.32 in assay [6].
`O=C(O)c1ccccc1OC(=O)C1CCCN1C(=O)COc1ccccc1` (stereo unspecified) displayed a Concentration in assay [1] of 24 g/dL. The Control value in assay [2] worked out at 17.1 g/dL. Also, the Ratio in assay [3] was 0.987; in [4] it was 1.02; in assay [5], 1.02; in [6], 1.08.
In turn, `CC(C)(C)C(=O)N1CCCC1C(=O)Oc1ccccc1C(=O)O` (stereo unspecified) had a Concentration in assay [1] of 22.9 g/dL. In assay [2], this compound returned a Control value of 16.5 g/dL. Further, the Ratio in assay [3] was 0.993; in assay [4], 1.03; in [5], 1; in assay [6], 1.08.
In the case of `N[C@@H](Cc1ccccc1)C(=O)O`, the Ratio was 1.04 in [3]; 1.18 in assay [9]; 1.09 in [4]; 1.05 in assay [5]; 1.18 in [6]. Besides, in assay [7], the Concentration was determined as 24.5 g/dL. The Control value in assay [8] was found to be 17.3 g/dL.
Regarding `O=C(O)COc1cc(NC(=O)c2ccc(Cl)c(Cl)c2)cc(C(=O)O)c1`, the Control value in [10] came to 16.9 g/dL. For the same compound, in [11], the Concentration amounted to 24.8 g/dL. For the same compound, the Ratio in assay [3] was 1.09; in assay [4] it was 1.35; in [5], 1.19; in assay [6], 1.45.
With `CC(C)(C)C(=O)N1CCCC1C(=O)O` (stereo unspecified), the Concentration in [1] came to 22.9 g/dL. Besides, the Control value in assay [2] was determined as 16.1 g/dL. Further, the Ratio was 1.03 in assay [3], 1.05 in [4], 1.05 in assay [5] and 1.07 in assay [6].
For `O=C(O)COc1cc(NC(=O)c2ccccc2)cc(C(=O)O)c1`, the Ratio in assay [3] is 1.06; in assay [4] it was 1.16; in [5] it was 1.09; in assay [6], 1.37. Besides, the Concentration in assay [7] was 23.8 g/dL. This compound also showed a Control value in assay [8] of 17.4 g/dL.
On to `O=C(O)COc1cc(NC(=O)c2ccc(Cl)cc2)cc(C(=O)O)c1`, for which, in [12], the Control value amounted to 17.1 g/dL. Further, the Ratio in assay [3] is 1.07; in assay [4], 1.34; in [5], 1.16; in assay [6] it was 1.38. Further, the Concentration in assay [13] came out at 24 g/dL.
`CCC(=O)Nc1cc(OCC(=O)O)cc(C(=O)O)c1` registered a Concentration in [1] of 24.3 g/dL. The compound further gave a Control value in assay [2] of 16.6 g/dL. Also, the Ratio in [3] is 1; in assay [4] it was 1.07; in [5], 1.03; in [6] it was 1.15.
On to `O=C(O)c1ccccc1OC(=O)C1CCCN1C(=O)CCc1ccccc1` (stereo unspecified), for which, in assay [14], the Concentration was 23.4 g/dL. Also, the figures for the Ratio in assay [4], in assay [5] and in assay [6] were 0.983, 0.988 and 0.951, respectively.
In assay [1], `CCCCCCCC(=O)Nc1cc(OCC(=O)O)cc(C(=O)O)c1` displayed a Concentration of 24.3 g/dL. The compound further registered a Control value in [2] of 16.3 g/dL. Besides, the Ratio in [3] is 1.04; in assay [4], 1.23; in [5] it was 1.1; in assay [6], 1.43.
For `O=C(O)C1CCCN1C(=O)Cc1ccccc1` (stereo unspecified), in [15], the Control value amounted to 17.6 g/dL. For the same compound, the Ratio is 1 in assay [3], 1.06 in assay [4], 1.01 in [5] and 1.13 in [6]. In addition, the Concentration in assay [7] was 24.5 g/dL.
In turn, `CC(C)(Oc1ccc(CCNC(=O)c2ccc(Cl)cc2)cc1)C(=O)O` came in with a Control value in assay [10] of 18.2 g/dL. In addition, the Concentration in assay [11] was 24.8 g/dL. The Ratio in assay [3] was 0.954; in [4], 0.981; in assay [5], 0.932; in assay [6], 1.2.
`O=C(O)c1ccccc1OC(=O)C1CCCN1C(=O)Cc1ccccc1` (stereo unspecified) showed a Concentration in assay [1] of 24.6 g/dL. Also, the Control value in [2] was determined as 17.1 g/dL. Further, the Ratio in assay [3] was 1.03; in assay [4] it was 1.05; in assay [5] it was 1.03; in assay [6], 1.15.
Regarding `O=C(O)c1ccccc1OC(=O)C1CCCN1C(=O)CCC(O)c1ccccc1` (stereo unspecified), the Ratio is 0.99 in assay [3], 1 in assay [4], 0.98 in [5] and 1.15 in assay [6]. This compound displayed a Concentration in [7] of 24.5 g/dL. In addition, the Control value in [8] turned out to be 17.6 g/dL.
With `O=C(O)c1ccccc1OC(=O)C1CCCN1C(=O)c1ccccc1` (stereo unspecified), the Ratio in assay [3] was 0.999; in assay [4] it was 1.01; in assay [5] it was 1; in assay [6] it was 1.03. Besides, the Concentration in [7] worked out at 24.5 g/dL. Also, the Control value in assay [8] stood at 17.2 g/dL.
Turning to `CC(C)(C)CC(=O)N1CCCC1C(=O)Oc1ccccc1C(=O)O` (stereo unspecified), the Ratio in assay [3] is 0.991; in assay [4], 0.995; in assay [5] it was 1.02; in assay [6] it was 1.05. In assay [7], this compound returned a Concentration of 28.3 g/dL. In [8], this compound displayed a Control value of 17.6 g/dL.
